Results taken from PMC6064589 (Diabetes Therapy, 2018).
Read-outs that look alike come from different tables or passages of the source.

Assays:
[1] = system: healthy subjects; format: in vivo, human
In short: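 Healthy subjects randomised to once-weekly s.c. test peptide or placebo, escalated every 4 weeks (0.25, 0.5, 1.0, 1.5 mg) over 16 weeks. Supine continuous 12-lead Holter (Mason-Likar) ECGs at steady state of each level: pre-dose and 12, 18, 24, 25, 26, 27, 30, 36, 42, 48 h. QT/RR measured semi-automatically, lead II. QTcI=QT/RR^β (subject-specific β); QTcL, QTcF, QTcB. Placebo-subtracted baseline-adjusted means, two-sided 90% CIs.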

[2] = system: healthy subjects; experiment: Other ECG assessments; format: in vivo, human
In short: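 ECGs come from the same Holter recordings: 11 time points, pre-dose to 48 h after last dose at 0.5, 1.0 and 1.5 mg. HR, PR and QRS use the same model. Outlier cut-offs: HR <50 or >100 bpm; PR >220 ms and/or >25% change from baseline; QRS >110 ms and/or >25% change. A cardiologist read one random ECG per time point for T/U wave abnormalities.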

[3] = system: healthy subjects; experiment: Safety and tolerability; format: in vivo, human
In short: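 Healthy subjects received s.c. test peptide or placebo once weekly for 16 weeks, escalating 0.25→0.5→1.0→1.5 mg every 4 weeks, with 5–7-week follow-up. Some injections were given on-site, the rest self-administered. Recorded: adverse events, hypoglycaemic events, anti-drug antibodies at follow-up, haematology, biochemistry, urinalysis, calcitonin, vital signs, ECG, physical examination, body weight and fasting plasma glucose changes from baseline.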

[4] = Pharmacokinetics of semaglutide at steady state of each dose level; format: in vivo, human; details: doses 0.25-1.5 mg at steady state
[5] = system: dipeptidyl peptidase-4 (DPP-4); details: due to substitution at position 8; cited from earlier work
[6] = phase 3 trials; cited from earlier work
[7] = system: healthy subjects; details: cited from earlier work
[8] = system: healthy subjects; format: in vivo, human; details: single oral 400 mg dose, N = 76
In short: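 Placebo-arm subjects received single oral 400 mg positive control or matching placebo in nested crossover, before (baseline) and after (week 15) placebo treatment. […] Supine Holter ECGs pre-dose and 1, 2, 3, 6, 12, 18, 24 h. QTcI analysed by ANOVA (treatment, period, subject fixed; pre-dose QTcI covariate). 3 and 6 h confirmatory with 95% CI; other times with 90% CI.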

[9] = 1.5 mg at steady state, 0-48 h after dosing
[10] = s.c. once weekly, escalated 0.25 to 1.5 mg over 16 weeks, N = 83

**Q.** For `CC[C@H](C)[C@H](NC(=O)[C@H](Cc1ccccc1)NC(=O)[C@H](CCC(=O)O)NC(=O)[C@H](CCCCNC(=O)COCCOCCNC(=O)COCCOCCNC(=O)CC[C@H](NC(=O)CCCCCCCCCCCCCCCCC(=O)O)C(=O)O)NC(=O)[C@H](C)NC(=O)[C@H](C)NC(=O)[C@H](CCC(N)=O)NC(=O)CNC(=O)[C@H](CCC(=O)O)NC(=O)[C@H](CC(C)C)NC(=O)[C@H](Cc1ccc(O)cc1)NC(=O)[C@H](CO)NC(=O)[C@H](CO)NC(=O)[C@@H](NC(=O)[C@H](CC(=O)O)NC(=O)[C@H](CO)NC(=O)[C@@H](NC(=O)[C@H](Cc1ccccc1)NC(=O)[C@@H](NC(=O)CNC(=O)[C@H](CCC(=O)O)NC(=O)C(C)(C)NC(=O)[C@@H](N)Cc1cnc[nH]1)[C@@H](C)O)[C@@H](C)O)C(C)C)C(=O)N[C@@H](C)C(=O)N[C@@H](Cc1c[nH]c2ccccc12)C(=O)N[C@@H](CC(C)C)C(=O)N[C@H](C(=O)N[C@@H](CCCNC(=N)N)C(=O)NCC(=O)N[C@@H](CCCNC(=N)N)C(=O)NCC(=O)O)C(C)C` [semaglutide], which “Upper limits of all 11 two-sided 90% CIs for the mean ΔΔQTcI” value ([1]; 0.5 mg at steady state, 0-48 h after dosing) is on record?
**A.** < 10 ms

**Q.** What about the “Upper limits of all 11 two-sided 90% CIs for the mean ΔΔQTcI” value ([1]; 1.0 mg at steady state, 0-48 h after dosing) of the same molecule?
**A.** < 10 ms

**Q.** What about the “Maximum upper limit of the two-sided 90% CI for the time-matched ΔΔQTcI” value [1, 9] of the same molecule?
**A.** 0.3 ms

**Q.** What about the “Upper limits of the 11 two-sided 90% CIs of ΔΔQTcI” value [1, 9] of the same molecule?
**A.** < 10 ms

**Q.** And the “Prolongation of the uncorrected QT interval, QTcL or QTcF” value ([1]; doses of 0.5, 1.0 and 1.5 mg at steady state)?
**A.** No prolongation was observed

**Q.** What about the “QTcB, upper limits of the 90% CIs” value ([1]; for at least one time point at all dose levels) of the same molecule?
**A.** > 10 ms

**Q.** What about the “Increased PR interval of > 25% above baseline” value ([2]; 0.5 mg group) of the same molecule?
**A.** none

**Q.** What about the “Increased PR interval of > 25% above baseline” value ([2]; 1.0 and 1.5 mg treatment groups) of the same molecule?
**A.** five

**Q.** What about the “Second-degree or higher-grade atrioventricular block” value ([2]; all ECGs evaluated by the cardiologist) of the same molecule?
**A.** no observations of a second-degree atrioventricular block or higher-grade atrioventricular blocks

**Q.** And the “Changes in QRS complex duration of > 25% above baseline” value ([2]; any of the treatment arms)?
**A.** No changes

**Q.** And the “Subjects with T wave abnormalities” value ([2]; doses 0.5 or 1.0 mg, female subjects, all of no clinical relevance)?
**A.** three

**Q.** And the U wave abnormalities ([2]; either group)?
**A.** no U wave abnormalities were observed

**Q.** And the “Diastolic BP change from baseline to last dose” value ([3]; 16-week treatment, mean ± SD)?
**A.** 5 ± 8 mmHg

**Q.** What about the “HR change from baseline to last dose (vital signs)” value ([3]; 16-week treatment, mean ± SD) of the same molecule?
**A.** 10 ± 9 bpm

**Q.** And the “Development of anti-semaglutide antibodies” value ([3]; at follow-up)?
**A.** no subjects developed anti-semaglutide antibodies

**Q.** What about the Severe hypoglycemic episodes ([3]; in vivo) of the same molecule?
**A.** No severe hypoglycemic episodes were reported

**Q.** And the “Events leading to withdrawal, percentage of subjects” value [3, 10]?
**A.** 2.4%

**Q.** And the “Gastrointestinal disorders (predominantly nausea, vomiting and diarrhea), subjects” value [3, 10]?
**A.** 56.6%

**Q.** And the “Metabolism and nutrition disorders (predominantly decreased appetite), subjects” value [3, 10]?
**A.** 51.8%

**Q.** What about the “Increase in AUC0−48h and Cmax with increasing dose” value [4] of the same molecule?
**A.** consistent with dose proportionality

**Q.** And the “Susceptibility to degradation by dipeptidyl peptidase-4 (DPP-4)” value [5]?
**A.** less susceptible to degradation

**Q.** What about the “Mean increases in HR with semaglutide versus placebo” value [6] of the same molecule?
**A.** up to 3 bpm

**Q.** What does the source list for albiglutide?
**A.** PR interval prolongation [7]: A PR interval prolongation has also been observed; Prolongation of the QTcI interval or QTc by other correction methods ([7]; healthy subjects): neither albiglutide administered once weekly nor liraglutide administered once daily have been observed to prolong the QTcI interval

**Q.** Which results are given for liraglutide?
**A.** PR interval prolongation [7]: A PR interval prolongation has also been observed; Prolongation of the QTcI interval or QTc by other correction methods ([7]; healthy subjects): neither albiglutide administered once weekly nor liraglutide administered once daily have been observed to prolong the QTcI interval

**Q.** For `COc1c(N2C[C@@H]3CCCN[C@@H]3C2)c(F)cc2c(=O)c(C(=O)O)cn(C3CC3)c12` [moxifloxacin], which “Estimated treatment difference moxifloxacin vs. placebo, QTcI” value ([8]; 1 h after dosing) is on record?
**A.** 10.0 ms

**Q.** And the “Estimated treatment difference moxifloxacin vs. placebo, QTcI” value ([8]; 2 h after dosing)?
**A.** 12.3 ms

**Q.** And the “Estimated treatment difference moxifloxacin vs. placebo, QTcI” value ([8]; 3 h after dosing (confirmatory endpoint))?
**A.** 12.3 ms

**Q.** What about the “Estimated treatment difference moxifloxacin vs. placebo, QTcI” value ([8]; 6 h after dosing (confirmatory endpoint)) of the same molecule?
**A.** 8.9 ms

**Q.** Which results are given for dulaglutide?
**A.** QTc prolongation ([7]; administered once weekly): not associated with QTc prolongation; PR interval prolongation [7]: A PR interval prolongation has also been observed

**Q.** With exenatide as the molecule, how does the “Correlation between exposure and QTc interval” value ([7]; single dose) read?
**A.** positive correlation

**Q.** And the “Prolongation of QTcP or QTcI” value ([7]; supratherapeutic concentrations, intravenous, healthy subjects)?
**A.** no prolongation
